Reference: ChEMBL document CHEMBL1128676, “Phosphonates and phosphinates: novel leaving groups for benzisothiazolone inhibitors of human leukocyte elastase” (J Med Chem, 1995)

Columns and labels:
[1] = target: T1, Neutrophil elastase (Homo sapiens, UniProt P08246); assay: Inhibitory activity against Human leukocyte elastase was determined
T1 sequence (P08246 whole entry): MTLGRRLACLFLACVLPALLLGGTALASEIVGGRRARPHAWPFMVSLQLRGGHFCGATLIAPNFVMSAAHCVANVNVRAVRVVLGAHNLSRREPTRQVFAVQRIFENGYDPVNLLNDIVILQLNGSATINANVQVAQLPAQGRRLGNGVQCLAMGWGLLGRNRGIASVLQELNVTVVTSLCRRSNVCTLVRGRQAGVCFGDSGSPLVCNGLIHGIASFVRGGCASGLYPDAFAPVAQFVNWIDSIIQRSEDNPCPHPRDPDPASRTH
Summary of the method: (§1)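 Human leukocyte elastase inhibition measured in vitro at pH 7.8. Kinetic constants reported as k_inact (M⁻¹ s⁻¹), k_react (s⁻¹) and K_i* (nM).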

[2] = target: T2, Neutrophil elastase (Homo sapiens) (UniProt P08246); assay: Inhibitory activity against Human leukocyte elastase as kinetic constant for inhibition (inactivation); summary of the method: as §1
T2 sequence (whole entry): T1 sequence (P08246 whole entry)

[3] = target: T2, Neutrophil elastase (Homo sapiens); assay: Inhibitory activity against Human leukocyte elastase was determined in vitro and expressed as kinetic constant for inhibition (reactivity); summary of the method: as §1
[4] = Acid dissociation constant was determined; format: ADME
[5] = test system: Cricetinae gen. sp.; assay: In vivo inhibitory activity of 10 mg/kg compound administered subcutaneously against Human leukocyte elastase induced hemorrhage in hamster; format: functional, Cricetulus griseus; conditions: sc, route subcutaneous
Summary of the method: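 Hamsters dosed subcutaneously at 10 mg/kg, 1 min before intratracheal instillation of human leukocyte elastase (25 μg), to induce pulmonary hemorrhage. Readout is % inhibition of in vivo HLE activity, mean ± error.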

[6] = target: T1, Neutrophil elastase; assay: In vitro inhibitory activity against Human leukocyte elastase; summary of the method: as §1
[7] = target: T2, Neutrophil elastase (Homo sapiens)
[8] = test system: Cricetinae gen. sp.; assay: In vivo inhibitory activity of 10 mg/kg compound administered intravenously against Human leukocyte elastase induced hemorrhage in hamster; format: functional, Cricetulus griseus; conditions: route intravenous
Summary of the method: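 Hamster elastase-induced pulmonary hemorrhage model: 10 mg/kg given intravenously 1 min before intratracheal human leukocyte elastase (25 μg). Result expressed as % inhibition of HLE activity, mean ± error.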

| SMILES | Ki [1] [nM] | K inact [2] [M⁻¹ s⁻¹] | Kreact [3] [s⁻¹] | pKa [4] | Ki [6] [nM] | K inact [7] [M⁻¹ s⁻¹] | inhibition in vivo at 10 mg/kg [5] [%] | inhibition in vivo at 10 mg/kg [8] [%] |
| --- | --- | --- | --- | --- | --- | --- | --- | --- |
| COP(=O)(OC)OCN1C(=O)c2ccccc2S1(=O)=O | 100 | 800 | – | 2.56 | – | – | – | – |
| O=C1c2ccccc2S(=O)(=O)N1COP(=O)(c1ccccc1)c1ccccc1 | 30 | 1900 | – | 3.34 | – | – | – | – |
| CCOP(=O)(OCC)OCN1C(=O)c2c(C(C)C)cc(OC)cc2S1(=O)=O | – | 343000 | 1.2e-05 | – | – | – | – | 92 |
| O=C1c2ccccc2S(=O)(=O)N1COP(=O)(Oc1ccccc1)Oc1ccccc1 | 6.5 | 11000 | – | 1.91 | – | – | – | – |
| CCOP(=O)(OCC)OCN1C(=O)c2c(C(C)C)cc(O)cc2S1(=O)=O | – | 3300 | 1.4e-05 | – | 4.5 | – | – | – |

Second part, led by results:

| Ki [1] [nM] | K inact [2] [M⁻¹ s⁻¹] | Kreact [3] [s⁻¹] | pKa [4] | Ki [6] [nM] | K inact [7] [M⁻¹ s⁻¹] | SMILES | inhibition in vivo at 10 mg/kg [5] [%] | inhibition in vivo at 10 mg/kg [8] [%] |
| --- | --- | --- | --- | --- | --- | --- | --- | --- |
| 24 | 2300 | – | – | – | – | CCCCP(=O)(CCCC)OCN1C(=O)c2ccccc2S1(=O)=O | – | – |
| 60 | 1100 | 6.6e-05 | 2.5 | 60 | 1100 | CCOP(=O)(OCC)OCN1C(=O)c2ccccc2S1(=O)=O | 56 | – |
| 20.5 | 4100 | – | 2.26 | – | – | O=C1c2ccccc2S(=O)(=O)N1COP(=O)(OCc1ccccc1)OCc1ccccc1 | – | – |
| – | 530000 | 5.3e-05 | – | 0.1 | – | CCOP(=O)(OCC)OCN1C(=O)c2c(C(C)C)cccc2S1(=O)=O | – | 84 |
| – | 800000 | 5.6e-05 | – | 0.07 | – | CCOP(=O)(OCC)OCN1C(=O)c2c(C(C)CC)cccc2S1(=O)=O (stereo not drawn) | 83 | – |
| 17 | 4800 | – | 2.59 | – | – | CCCCOP(=O)(OCCCC)OCN1C(=O)c2ccccc2S1(=O)=O | – | – |
